Screens as filed in PubChem.
Sampled rows, rich in hits. Any-hit rate of the full collection: about 4.3%.
AHR activator = activates the human aryl hydrocarbon receptor; hit rate 2.5% among 320,000; AID 2796; AHR-responsive luciferase reporter cells, luminescence; activation, % at 5 µM; P35869; in the data active means activation above about 47%
SMARCA2 act = SMARCA2 function activation, primary screen | activation, % at 9.1 µM | hit rate 1% among 370,000 | MG213 cells, MMTV-luciferase reporter, dexamethasone, overnight | AID 652017; in the data active means activation above about 7.8%
CR mimetic SO = caloric restriction mimetics inhibiting age-related superoxide in yeast. hit rate 0.18% among 330,000. superoxide response (% of plate mean), % at 10 µM. S. cerevisiae aged cells, superoxide DHE fluorescence; active compounds read low. AID 2690;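 active means superoxide response under a set limit, about three screen SD below normal, cut at about 65% in these data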;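 further: yeast aged for seven days with compound at 30 °C before DHE staining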
Lipid droplet = modulators of hepatic lipid droplet formation | AML12 mouse hepatocytes, oleate lipid droplets, BODIPY imaging | inhibition, % at 6.5 µM | hit rate 0.4% among 240,000 | AID 1656;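 active means lipid droplet intensity inhibited by at least 50%, with more than 500 cells counted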
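Test system: AML12 mouse liver cells; schedule: overnight exposure; technique: high-content imaging of BODIPY-stained droplets and DAPI nuclei; read-out: % inhibition of corrected integrated BODIPY droplet signal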
SR-BI DiI-HDL act = activators of SR-BI mediated HDL lipid uptake; hit rate 0.096% among 320,000; activation, % at 12.5 µM; CHO ldlA[mSR-BI] cells, DiI-HDL uptake fluorescence, 3 h; 100 = double the neutral-control signal;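 active means mean replicate activation of at least 60% and every replicate at or above 60%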
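Material – SR-BI-overexpressing, LDLR-lacking CHO cells · Medium – BSA-supplemented, HEPES-buffered Ham's F12, pH 7.4 · Doses – single concentration · Times – compound with DiI-HDL co-incubation, 3 h at 37 °C · Measured by – bottom-read fluorescence, 550/595 nm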
SR-BI HDL uptake = blocks mouse SR-BI lipid uptake from DiI-HDL. Q61009. ldlA[mSR-BI] CHO cells, DiI-HDL uptake fluorescence, 3 h. inhibition, % at 12.5 µM. hit rate 0.96% among 320,000. AID 488896;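 active means mean replicate inhibition of at least 70% and a set share of replicates each scoring 70 or more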
Target sequence (Q61009 whole entry, looked up): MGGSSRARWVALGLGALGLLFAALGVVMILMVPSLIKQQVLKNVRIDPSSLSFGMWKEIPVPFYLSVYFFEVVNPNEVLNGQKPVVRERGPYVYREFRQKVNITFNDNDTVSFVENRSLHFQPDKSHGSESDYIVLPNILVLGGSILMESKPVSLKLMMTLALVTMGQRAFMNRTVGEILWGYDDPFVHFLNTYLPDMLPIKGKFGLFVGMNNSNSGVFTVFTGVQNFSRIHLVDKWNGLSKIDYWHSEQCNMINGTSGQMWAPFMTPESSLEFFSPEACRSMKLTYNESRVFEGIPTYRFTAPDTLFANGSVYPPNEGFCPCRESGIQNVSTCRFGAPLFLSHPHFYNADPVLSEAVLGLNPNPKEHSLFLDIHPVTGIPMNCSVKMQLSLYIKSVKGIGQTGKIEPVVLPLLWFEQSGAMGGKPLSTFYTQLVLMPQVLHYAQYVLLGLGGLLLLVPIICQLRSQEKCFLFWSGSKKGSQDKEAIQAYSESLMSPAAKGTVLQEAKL
Hits are given with their value; i = inactive; nt = no result given.

SMILES	AHR activator	SMARCA2 act	CR mimetic SO	Lipid droplet	SR-BI DiI-HDL act	SR-BI HDL uptake
O=C(Nc1cnn(Cc2ccccc2)c1)c1cc2nc(-c3ccco3)cc(C(F)(F)F)n2n1	i	i	i	nt	i	71
CC(Oc1ccccc1)C(=O)N=Nc1c(O)[nH]c2ccc([N+](=O)[O-])cc12 (configuration not stated)	63.4	i	i	i	i	i
CCCCCN1CCCCC(NC(=O)c2cccc(C(F)(F)F)c2)C1=O (configuration not stated)	nt	i	nt	nt	nt	nt
CN=c1scc(-c2ccc(F)cc2)n1/N=C/c1ccc(O)c(O)c1	nt	i	nt	i	i	78.4
CCC(=O)N1CCN(c2ccccc2NC(=O)COc2ccccc2Cl)CC1	68	i	i	i	i	i
COc1ccc(NC(=O)c2[nH]c(C)c(C(C)=O)c2C)cc1S(=O)(=O)N1CCOCC1	i	i	i	i	i	i
COc1cc(/C=N/NC(=O)c2ccncc2)ccc1OC(=O)c1cc(OC)c(OC)c(OC)c1	i	i	i	i	i	77
N=C1C(c2nc3ccccc3[nH]2)=C(O)CN1c1ccc(CC(=O)O)cc1	i	i	i	i	i	i
CC(C)n1c2ccccc2c2nc3ccccc3nc21	56.9	i	i	i	i	i
CC(C)Oc1cc(F)ccc1-c1cc(C(=O)NCC2CCCCC2)[nH]n1	nt	i	nt	nt	nt	nt
O=C1Nc2ccc(C(F)(F)F)cc2N2CCCC12 (configuration not stated)	i	nt	i	nt	nt	nt
Cc1ccccc1CN1[C@@H](C)[C@H](c2ccccc2)Oc2cccc(NCCc3ccccc3)c2S1(=O)=O	nt	i	nt	nt	nt	nt
COc1ccc(N2CCN(CCCNC(=O)CCc3ccc(F)cc3)CC2)cc1	nt	i	nt	nt	nt	nt
CCOC(=O)/C(=N/Nc1ccccc1)c1csc(Nc2ccccc2)n1	i	i	i	i	i	95.1
O=C(c1ccc(NS(=O)(=O)c2cccc([N+](=O)[O-])c2)cc1)N1CCN(C(=O)c2ccco2)CC1	i	i	i	nt	63	i
Cc1cc(NC(=O)c2cc3cccc([N+](=O)[O-])c3[nH]2)ccc1F	64.8	i	i	i	i	77.4
Clc1ccc(CN2CCN(N=Cc3ccncc3)CC2)cc1	nt	i	nt	nt	nt	nt
COC(=O)C1CN(Cc2ccc(C)cc2)CCS(=O)(=O)N1Cc1cn(Cc2ccc(F)cc2)nn1 (configuration not stated)	nt	i	nt	nt	nt	nt
Cc1ccc(Nc2nc(Cl)nc(N(C)C#N)n2)cc1	54.7	i	i	nt	i	i
C=C(C)CN(CC)C(=O)CSc1nc2ncc(Cl)cc2[nH]1	69	i	i	nt	i	i
CCn1cc(C2=NC(C(C)C)CO2)c2ccccc21 (configuration not stated)	53.1	i	i	i	i	i
CN1N=C2c3ccccc3CCC2C1c1ccc(C(F)(F)F)cc1 (configuration not stated)	i	nt	i	i	nt	nt
COc1ccccc1C(=O)NNC(=O)c1ccc(Br)o1	55.2	i	i	i	i	i
Cc1cccc(N2Cc3ccc(Br)cc3C2)c1	48	i	i	nt	i	i
CCCCCCSc1ccc([C@H]2N[C@@](CC(C)C)(C(=O)OC)[C@H]3C(=O)N(C)C(=O)[C@@H]23)cc1	i	i	i	nt	i	i
SMILES	AHR activator	SMARCA2 act	CR mimetic SO	Lipid droplet	SR-BI DiI-HDL act	SR-BI HDL uptake
Cc1ccc2nc(SCC(=O)Nc3ncccn3)[nH]c2c1	i	i	i	i	nt	nt
O=C(/C=C(\Nc1cc(Cl)c(F)c(Cl)c1)c1ccccc1)c1ccccc1	nt	i	nt	nt	nt	nt
COc1ccc(C2C3=C(CC(C)(C)CC3=O)N(C)C3=C2C(=O)CC(C)(C)C3)cc1OC	i	i	i	i	i	i
Cc1cccc(Cn2cc(COC(=O)NCCc3ccccc3)nn2)c1	nt	i	nt	nt	nt	nt
COc1ccc2c(c1OC)C(C1c3c(cc4c(c3OC)OCO4)CCN1C)OC2=O (configuration not stated)	i	i	i	i	i	i
CCOC(=O)c1sc2nc(N3CCOCC3)c3c(c2c1N)CCCC3	i	i	i	nt	i	74
O=C(Nc1ccc(Br)cc1)OC1CC2CC1[C@H]1CCCCN1C2 (some centres not stated)	nt	i	nt	nt	nt	nt
CC(=O)c1sc(Nc2nc3cc4c(cc3s2)OCO4)nc1C	nt	i	nt	i	i	i
O=C(Nc1cccc(-c2cn3ccccc3n2)c1)C1CC1	65	i	i	i	i	i
COc1ccccc1N=Cc1nc(-c2ccccc2)oc1OC(C)=O	i	i	i	i	i	i
O=C(NCc1ccccn1)c1cc(-c2ccccc2)nc2ccccc12	i	i	i	i	i	i
COc1ccc(OC)c(S(=O)(=O)NCc2cc(-c3ccccc3)no2)c1	51	i	i	i	i	i
O=C(O)c1cc(N/N=C/c2c[nH]c3ccccc23)ccc1Cl	58	i	i	i	nt	nt
FC(F)(F)COc1nc(OCC(F)(F)F)nc(N2CCN(c3ccccc3)CC2)n1	i	i	i	nt	i	i
O=C(Nc1ccc(F)c(Cl)c1)c1ccccc1	55.6	i	i	nt	i	i
O=C(c1ccc(Br)o1)N1CCN(c2ncccn2)CC1	58.7	i	i	i	i	i
Cc1cc(Nc2ccc(Cl)c(C(F)(F)F)c2)cc(=O)n1-c1ccc(Cl)c(C(F)(F)F)c1	nt	i	nt	nt	nt	nt
COc1ccccc1NC(=O)NC(N)=O	i	i	i	i	i	i
COc1cccc(-c2cc(C(=O)Nc3nc4ccccc4s3)c3ccccc3n2)c1	i	i	i	nt	i	88.3
Cc1cc(NS(=O)(=O)c2ccc(Nc3nc(-c4ccc(O)cc4)cs3)cc2)no1	60	i	i	i	i	i
COc1cccc(NC(=O)Cn2c(=O)oc3ccccc32)c1	i	i	i	i	i	i
COc1cc(C(=O)COC(=O)c2cc([N+](=O)[O-])ccc2N2CCOCC2)ccc1OC(F)F	i	i	i	nt	i	85
O=C(NC1CC1)C1=C[C@@H](C2CC2)C[C@@H](OCCCCO)O1	i	i	i	nt	i	i
O=c1[nH]c(/C=C/c2cccc3ccccc23)nc2ccccc12	56	i	i	i	i	i
O=C(NCc1ccco1)c1cc2nc(-c3ccc4c(c3)OCO4)cc(C(F)(F)F)n2n1	63	i	i	nt	i	72
SMILES	AHR activator	SMARCA2 act	CR mimetic SO	Lipid droplet	SR-BI DiI-HDL act	SR-BI HDL uptake
COc1ccccc1/C=N/NC(=S)Nc1cccnc1	59.0	i	i	i	i	i
COc1cccc(C(=O)Nc2ccncc2)c1	i	nt	i	i	nt	nt
c1ccc(-c2c[nH]c3cccc(-c4cc5ccccc5o4)c23)cc1	nt	i	nt	nt	nt	nt
COc1ccc(NC(=S)N/N=C/c2ccc(F)c(F)c2)cc1	114	i	i	i	nt	nt
Oc1[nH]c2ccccc2c1C1=NCCCCC1	62	i	i	i	i	i
Cc1cc(=O)oc2cc(OCC(=O)c3ccccc3)ccc12	i	i	i	nt	i	i
COc1cc(NC(=O)c2ccc(Br)o2)ccc1NC(=O)C(C)C	i	i	i	i	i	71.0
Oc1ccc(Cl)cc1N=Cc1sc2ccccc2c1Cl	i	i	i	i	i	i
CC1(C(=O)NNC(=O)c2ccc(=O)oc2)CC1Br (configuration not stated)	i	i	i	i	nt	nt
O=c1nc(N/N=C/c2c[nH]c3ccccc23)cn[nH]1	i	i	i	i	nt	nt
CCOC(=O)c1ccc(NC(=O)c2nc[nH]c2C(=O)N(CC)CC)cc1	i	i	i	i	i	i
